The text below walks through data of ChEMBL document CHEMBL3232932, “UPLC-MS-ELSD-PDA as a powerful dereplication tool to facilitate compound identification from small-molecule natural product libraries” (J Nat Prod, 2014).

A word on the EC50: it is the concentration needed to bring the measured effect to its halfway point. A lower EC50 goes with an effect from little substance.

Data set [1] can be described thus: Retention time of the compound by ELSD chromatography. The class given is physicochemical. In a few lines:
(§1)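 Waters Acquity UPLC with ELSD, PDA and single-quadrupole ESI-MS (positive and negative modes). Fractions from automated fractionation of plant extracts were run on a BEH C18 column (2.1 × 50 mm, 1.7 μm) at 1.0 mL/min. Mobile phase was H2O with 0.1% HCOOH against CH3CN or MeOH, with a 3.0 min total run. The gradient differed by run.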

Data set [2] in a line: Retention time of the compound by PDA chromatography. The class given is physicochemical. In a few lines:
as §1

Data set [3] in a line: Antiproliferative activity against mouse ependymoma cells harboring EPHB2 after 96 hrs by Cell-Titer Glo assay. It is filed as functional, cell-based. An outline of the steps:
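Cells seeded in neurobasal medium in 384-well plates. Compounds were pin-transferred 24 h later, and DMSO and cycloheximide controls were included on each plate. Dose-response was run as a dilution series in triplicate. After 96 h incubation, cell number was read by CellTiter-Glo luminescence. Data were log10-transformed and percent inhibition calculated, and EC50 was derived.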

Consider `CC1=c2cc3c(cc2C(=O)OC1(C)C)=C(C)C(C)(C)OC3=O`, for which the Retention_time in data set [1] was 0.9 min; in data set [2] it was 0.92 min.
`C=C1CC[C@@H]2[C@](C)(CCC[C@]2(C)C(=O)O)[C@H]1CCC(C)(O)C(O)CO` (mixture of isomers) gave an EC50 in data set [3] of over 100 µg/mL. For the same compound, the Retention_time in data set [1] was 0.92 min.
On to `COc1ccc([C@@H]2CC(=O)c3c(O)cc(O)cc3O2)cc1O` [HESPERETIN], for which the Retention_time worked out at 0.91 min in data set [1] and 0.87 min in data set [2].
In turn, `COc1cc(C[C@H]2C(=O)OC[C@@H]2Cc2ccc3c(c2)OCO3)cc(OC)c1OC` registered a Retention_time in data set [1] of 1.2 min.
Turning to `COc1cc([C@@H]2CC(=O)c3c(O)cc(O)cc3O2)ccc1O` [HOMOERIODICTYOL], the Retention_time in data set [1] came out at 0.89 min; in data set [2], 0.85 min.
In data set [3], `COc1cc([C@@H]2c3cc4c(cc3C[C@H]3COC(=O)[C@@H]32)OCO4)cc(OC)c1OC` [DESOXYPODOPHYLLOTOXIN] came in with an EC50 of 1.93 nM. The Retention_time in data set [1] came out at 1.18 min; in data set [2], 1.15 min.
As to `COc1cc(O)c2c(c1)OC(c1ccc(O)c(O)c1)CC2=O` (centres undefined), the Retention_time worked out at 1.02 min in data set [1] and 0.98 min in data set [2].
